Measurements as given in ChEMBL document CHEMBL1154352, “Toll-like receptor 7 selective synthetic oligoribonucleotide agonists: synthesis and structure-activity relationship studies” (J Med Chem, 2009).
The source made the active and inactive calls. The rule behind the calls is not given here.

Assays:
PBMC [1] = experiment: Immunomodulatory activity in human PBMC assessed as induction of IFNalpha at 50 ug/ml after 24 hrs; type: functional, cell-based
How it was run: (§1)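 Human PBMCs plated at 5 × 10^6 cells/mL; compounds dissolved in PBS added at various concentrations, 37 °C for 24 h. Supernatant cytokines/chemokines quantified with human Luminex multiplex kit.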

Homo sapiens [2] = organism: Homo sapiens; experiment: Ratio of human TLR7 activity to human TLR8 activity
How it was run: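 TLR7/TLR8 ratio computed from fold NF-κB (SEAP reporter) activation in HEK293 cells stably expressing human TLR7 versus TLR8, compounds at 50 μg/mL, 18 h exposure; representative of three independent experiments.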

Homo sapiens [3] = organism: Homo sapiens; experiment: Immunostimulatory activity in human pDC assessed as induction of IFNalpha at 100 ug/ml after 24 hrs; type: functional
How it was run: (§2)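 Human pDCs plated at 1 × 10^6 cells/mL; compounds in PBS added, 37 °C for 24 h; supernatant cytokines/chemokines by human Luminex multiplex kit.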

Homo sapiens [4] = organism: Homo sapiens; experiment: Immunostimulatory activity in human mDC assessed as induction of IFNalpha at 100 ug/ml after 24 hrs; type: functional
How it was run: (§3)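 Human mDCs isolated from PBMCs by CD19+ B-cell depletion then BDCA1 positive selection; plated at 1 × 10^6 cells/mL, compounds in PBS, 37 °C for 24 h; supernatant cytokines by human Luminex multiplex. Representative of four independent experiments.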

PBMC [5] = experiment: Immunomodulatory activity in human PBMC assessed as induction of MIP1alpha at 50 ug/ml after 24 hrs; type: functional, cell-based; how it was run: as §1
Mus musculus = experiment: Immunomodulatory activity in C57BL/6 mouse assessed as induction of IL12 release at 25 mg/kg, sc after 2 hrs by ELISA; type: functional, organism-based; set-up: dose 25 mg/kg
How it was run: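 Female C57BL/6 wild-type mice, 5–8 weeks old, n=3; compounds given subcutaneously at 10 or 25 mg/kg. Retro-orbital blood at 2 h; serum cytokines by mouse Luminex multiplex or IL-12 ELISA.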

PBMC [6] = experiment: Immunomodulatory activity in human PBMC assessed as induction of IP10 at 50 ug/ml after 24 hrs; type: functional, cell-based; how it was run: as §1
Homo sapiens [7] = organism: Homo sapiens; experiment: Immunostimulatory activity in human mDC assessed as induction of TNFalpha at 100 ug/ml after 24 hrs; type: functional; how it was run: as §3
Homo sapiens [8] = organism: Homo sapiens; experiment: Immunostimulatory activity in human pDC assessed as induction of IP10 at 100 ug/ml after 24 hrs; type: functional; how it was run: as §2
PBMC [9] = experiment: Immunomodulatory activity in human PBMC assessed as induction of IL6 at 50 ug/ml after 24 hrs; type: functional, cell-based; how it was run: as §1
Homo sapiens [10] = organism: Homo sapiens; experiment: Immunostimulatory activity in human pDC assessed as induction of IL6 at 100 ug/ml after 24 hrs; type: functional; how it was run: as §2
PBMC [11] = experiment: Immunomodulatory activity in human PBMC assessed as induction of TNFalpha at 50 ug/ml after 24 hrs; type: functional, cell-based; how it was run: as §1
Homo sapiens [12] = organism: Homo sapiens; experiment: Immunostimulatory activity in human mDC assessed as induction of IP10 at 100 ug/ml after 24 hrs; type: functional; how it was run: as §3
[13] = Metabolic stability in human serum assessed as full length product remaining after 10 mins by HPLC; type: ADME, cell-free; settings: read-out: Stability
How it was run: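 About 0.5 A260 units compound in 1% human serum in PBS, 37 °C; aliquot taken at 10 min, analysed by anion-exchange HPLC for percent intact full-length product.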

PBMC [14] = experiment: Immunomodulatory activity in human PBMC assessed as induction of MCP1 at 50 ug/ml after 24 hrs; type: functional, cell-based; how it was run: as §1
PBMC [15] = experiment: Immunomodulatory activity in human PBMC assessed as induction of IL12 at 100 ug/ml after 24 hrs; type: functional, cell-based; how it was run: as §1
Homo sapiens [16] = organism: Homo sapiens; experiment: Immunostimulatory activity in human mDC assessed as induction of IL12 at 100 ug/ml after 24 hrs; type: functional; how it was run: as §3
Splenocyte = experiment: Immunomodulatory activity in C57BL/6 mouse splenocytes bearing TLR7 receptor assessed as IL6 release at 100 ug/ml after 24 hrs by ELISA; type: functional, cell-based
How it was run: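 C57BL/6 splenocytes in RPMI 1640 with 10% FBS, penicillin/streptomycin, 2 mM L-glutamine, plated at 5 × 10^6 cells/mL; compounds in PBS added, 37 °C for 24 h. Supernatant IL-12 and IL-6 by ELISA; representative of three independent experiments.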

PBMC [17] = experiment: Immunomodulatory activity in human PBMC assessed as induction of MIP1beta at 50 ug/ml after 24 hrs; type: functional, cell-based; how it was run: as §1
PBMC [18] = experiment: Immunomodulatory activity in human PBMC assessed as induction of IL1-beta at 50 ug/ml after 24 hrs; type: functional, cell-based; how it was run: as §1
PBMC [19] = experiment: Immunomodulatory activity in human PBMC assessed as induction of IL12 at 50 ug/ml after 24 hrs; type: functional, cell-based; how it was run: as §1
Homo sapiens [20] = organism: Homo sapiens; experiment: Immunostimulatory activity in human mDC assessed as induction of IL6 at 100 ug/ml after 24 hrs; type: functional; how it was run: as §3
[21] = target: T1, Toll-like receptor 9 (Mus musculus) (UniProt Q9EQU3); experiment: Activation of mouse TLR9 expressed in HEK293 assessed as induction of NF-kappaB activity reporter gene assay; type: cell-based
T1 sequence (whole entry): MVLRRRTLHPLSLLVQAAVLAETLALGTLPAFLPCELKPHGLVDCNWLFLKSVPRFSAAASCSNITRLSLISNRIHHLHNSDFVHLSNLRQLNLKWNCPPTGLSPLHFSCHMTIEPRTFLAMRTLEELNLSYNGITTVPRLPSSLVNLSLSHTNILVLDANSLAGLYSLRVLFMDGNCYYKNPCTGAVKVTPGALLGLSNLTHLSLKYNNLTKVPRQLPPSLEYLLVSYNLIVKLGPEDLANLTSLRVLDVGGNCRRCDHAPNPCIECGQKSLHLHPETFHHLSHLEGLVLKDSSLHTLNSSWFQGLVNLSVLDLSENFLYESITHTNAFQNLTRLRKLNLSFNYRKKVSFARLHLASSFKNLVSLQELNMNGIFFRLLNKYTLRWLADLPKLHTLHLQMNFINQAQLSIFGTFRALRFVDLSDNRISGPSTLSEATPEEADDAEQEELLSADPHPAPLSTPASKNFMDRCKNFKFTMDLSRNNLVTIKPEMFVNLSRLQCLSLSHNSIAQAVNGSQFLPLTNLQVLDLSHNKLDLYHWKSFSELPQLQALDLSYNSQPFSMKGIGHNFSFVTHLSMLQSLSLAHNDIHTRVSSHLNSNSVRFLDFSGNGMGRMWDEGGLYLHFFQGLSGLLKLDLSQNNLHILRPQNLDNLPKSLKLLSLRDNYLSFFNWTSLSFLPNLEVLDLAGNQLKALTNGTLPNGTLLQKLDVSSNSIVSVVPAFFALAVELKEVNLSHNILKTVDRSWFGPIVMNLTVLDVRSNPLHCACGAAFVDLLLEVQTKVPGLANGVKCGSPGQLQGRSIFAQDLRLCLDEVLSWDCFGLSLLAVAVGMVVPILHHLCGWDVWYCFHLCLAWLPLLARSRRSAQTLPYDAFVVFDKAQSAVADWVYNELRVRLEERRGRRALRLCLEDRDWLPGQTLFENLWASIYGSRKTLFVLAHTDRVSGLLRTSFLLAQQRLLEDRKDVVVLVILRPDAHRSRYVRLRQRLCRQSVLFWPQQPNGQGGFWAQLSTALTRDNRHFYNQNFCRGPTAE

| Structure (SMILES) | Activity (PBMC [1]) | Ratio (Homo sapiens [2]) | Activity (Homo sapiens [3]) | Activity (Homo sapiens [4]) | Activity (PBMC [5]) | Activity (Mus musculus) | Activity (PBMC [6]) | Activity (Homo sapiens [7]) | Activity (Homo sapiens [8]) | Activity (PBMC [9]) | Activity (Homo sapiens [10]) | Activity (PBMC [11]) | Activity (Homo sapiens [12]) | Activity (PBMC [14]) | Activity (PBMC [15]) | Activity (Homo sapiens [16]) | Activity (Splenocyte) | Activity (PBMC [17]) | Activity (PBMC [18]) | Activity (PBMC [19]) | further results |
| --- | --- | --- | --- | --- | --- | --- | --- | --- | --- | --- | --- | --- | --- | --- | --- | --- | --- | --- | --- | --- | --- |
| Nc1ccn([C@@H]2O[C@H](COP(=O)(S)O[C@H]3[C@@H](O)[C@H](n4cnc5c(N)ncnc54)O[C@@H]3CO)[C@@H](OP(=O)(S)OC[C@H]3O[C@@H](n4ccc(=O)[nH]c4=O)[C@H](O)[C@@H]3OP(=O)(S)OC[C@H]3O[C@@H](n4ccc(=O)[nH]c4=O)[C@H](O)[C@@H]3OP(=O)(S)OC[C@H]3O[C@@H](n4ccc5c(=O)[nH]c(N)nc54)[C@H](O)[C@@H]3OP(=O)(S)OC[C@H]3O[C@@H](n4cnc5c(N)ncnc54)[C@H](O)[C@@H]3OP(=O)(S)OC[C@H]3O[C@@H](n4cnc5c(N)ncnc54)[C@H](O)[C@@H]3OP(=O)(S)OC[C@H]3O[C@@H](n4ccc5c(=O)[nH]c(N)nc54)[C@H](O)[C@@H]3OP(=O)(S)OC[C@H]3O[C@@H](n4ccc(N)nc4=O)[C@H](O)[C@@H]3OP(=O)(S)OC[C@H]3O[C@@H](n4ccc(=O)[nH]c4=O)[C@H](O)[C@@H]3OP(=O)(S)OC[C@H]3O[C@@H](n4ccc(=O)[nH]c4=O)[C@H](O)[C@@H]3OP(=O)(S)OCC(O)COP(=O)(S)O[C@H]3[C@@H](O)[C@H](n4ccc(=O)[nH]c4=O)O[C@@H]3COP(=O)(S)O[C@H]3[C@@H](O)[C@H](n4ccc(=O)[nH]c4=O)O[C@@H]3COP(=O)(S)O[C@H]3[C@@H](O)[C@H](n4ccc(N)nc4=O)O[C@@H]3COP(=O)(S)O[C@H]3[C@@H](O)[C@H](n4ccc5c(=O)[nH]c(N)nc54)O[C@@H]3COP(=O)(S)O[C@H]3[C@@H](O)[C@H](n4cnc5c(N)ncnc54)O[C@@H]3COP(=O)(S)O[C@H]3[C@@H](O)[C@H](n4cnc5c(N)ncnc54)O[C@@H]3COP(=O)(S)O[C@H]3[C@@H](O)[C@H](n4ccc5c(=O)[nH]c(N)nc54)O[C@@H]3COP(=O)(S)O[C@H]3[C@@H](O)[C@H](n4ccc(=O)[nH]c4=O)O[C@@H]3COP(=O)(S)O[C@H]3[C@@H](O)[C@H](n4ccc(=O)[nH]c4=O)O[C@@H]3COP(=O)(S)O[C@H]3[C@@H](O)[C@H](n4ccc(N)nc4=O)O[C@@H]3COP(=O)(S)O[C@H]3[C@@H](O)[C@H](n4cnc5c(N)ncnc54)O[C@@H]3CO)[C@H]2O)c(=O)n1 (stereo not given in full) | 230 pg/mL | 11.9 | Active | Active | 5630 pg/mL | Active | 287 pg/mL | Active | Active | 2730 pg/mL | Active | 76 pg/mL | Active | 52900 pg/mL | 442 pg/mL | Active | Active | 9220 pg/mL | 261 pg/mL | 354 pg/mL | remaining at 10 min [13]: 79%; Activity (Homo sapiens [20]): Active; Activity [21]: inactive |
| Nc1ccn([C@@H]2O[C@H](COP(O)(=S)O[C@H]3[C@@H](O)[C@H](n4ccc(=O)[nH]c4=O)O[C@@H]3COP(O)(=S)O[C@H]3[C@@H](O)[C@H](n4ccc(=O)[nH]c4=O)O[C@@H]3COP(O)(=S)O[C@H]3[C@@H](O)[C@H](n4ccc(N)nc4=O)O[C@@H]3COP(O)(=S)O[C@H]3[C@@H](O)[C@H](n4ccc5c(=O)[nH]c(N)nc54)O[C@@H]3COP(O)(=S)O[C@H]3[C@@H](O)[C@H](n4ccc(=O)[nH]c4=O)O[C@@H]3COP(O)(=S)O[C@H]3[C@@H](O)[C@H](n4ccc(N)nc4=O)O[C@@H]3COP(O)(=S)O[C@H]3[C@@H](O)[C@H](n4ccc5c(=O)[nH]c(N)nc54)O[C@@H]3COP(O)(=S)O[C@H]3[C@@H](O)[C@H](n4ccc(=O)[nH]c4=O)O[C@@H]3CO)[C@@H](OP(O)(=S)OC[C@H]3O[C@@H](n4ccc(=O)[nH]c4=O)[C@H](O)[C@@H]3OP(O)(=S)OC[C@H]3O[C@@H](n4ccc5c(=O)[nH]c(N)nc54)[C@H](O)[C@@H]3OP(O)(=S)OCC(O)COP(O)(=S)O[C@H]3[C@@H](O)[C@H](n4ccc5c(=O)[nH]c(N)nc54)O[C@@H]3COP(O)(=S)O[C@H]3[C@@H](O)[C@H](n4ccc(=O)[nH]c4=O)O[C@@H]3COP(O)(=S)O[C@H]3[C@@H](O)[C@H](n4ccc(N)nc4=O)O[C@@H]3COP(O)(=S)O[C@H]3[C@@H](O)[C@H](n4ccc(=O)[nH]c4=O)O[C@@H]3COP(O)(=S)O[C@H]3[C@@H](O)[C@H](n4ccc(=O)[nH]c4=O)O[C@@H]3COP(O)(=S)O[C@H]3[C@@H](O)[C@H](n4ccc(N)nc4=O)O[C@@H]3COP(O)(=S)O[C@H]3[C@@H](O)[C@H](n4ccc5c(=O)[nH]c(N)nc54)O[C@@H]3COP(O)(=S)O[C@H]3[C@@H](O)[C@H](n4ccc(=O)[nH]c4=O)O[C@@H]3COP(O)(=S)O[C@H]3[C@@H](O)[C@H](n4ccc(N)nc4=O)O[C@@H]3COP(O)(=S)O[C@H]3[C@@H](O)[C@H](n4ccc5c(=O)[nH]c(N)nc54)O[C@@H]3COP(O)(=S)O[C@H]3[C@@H](O)[C@H](n4ccc(=O)[nH]c4=O)O[C@@H]3CO)[C@H]2O)c(=O)n1 (stereo not given in full) | 373 pg/mL | 3.4 | Active | Active | 15500 pg/mL | Active | 167 pg/mL | Active | Active | 5580 pg/mL | Active | 688 pg/mL | Active | 47400 pg/mL | 1110 pg/mL | Active | Active | 27600 pg/mL | 688 pg/mL | 671 pg/mL | Activity (Homo sapiens [20]): Active; Activity [21]: inactive |
